Reference: ChEMBL document CHEMBL5260793, “Novel pyrazolo[3,4-d]pyrimidine with 4-(1H-benzimidazol-2-yl)-phenylamine as broad spectrum anticancer agents: Synthesis, cell based assay, topoisomerase inhibition, DNA intercalation and bovine serum albumin studies” (Eur J Med Chem, 2017)
Activity calls are given as the source filed them. The calls are words filed in the database; no cut-off is given here.

Legend:
[1] = test system: Panel CNS (Carcinoma cell lines); assay: Anticancer activity against human Panel CNS (Carcinoma cell lines) assessed as cell growth inhibition incubated for 48 hrs by Sulphorhodamine B assay; type: functional
Summary of the method: (§1)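 NCI-60 five-dose screen. Cells in RPMI 1640 with 5% FBS and 2 mM L-glutamine were plated at 5,000–40,000 cells/well and held 24 h before dosing. Compounds came from DMSO stocks and were given at five concentrations (10-fold or ½-log dilutions) for 48 h at 37 °C. Adherent cells were TCA-fixed and stained with SRB; A515 was read. GI50 was set from growth = 50% and TGI from Ti = Tz, using Tz/C/Ti.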

[2] = test system: Panel melanoma (Carcinoma cell lines); assay: Anticancer activity against human Panel melanoma (Carcinoma cell lines) assessed as cell growth inhibition incubated for 48 hrs by Sulphorhodamine B assay; type: functional; summary of the method: as §1
[3] = test system: Panel renal (Carcinoma cell lines); assay: Anticancer activity against human Panel renal (Carcinoma cell lines) assessed as cell growth inhibition incubated for 48 hrs by Sulphorhodamine B assay; type: functional; summary of the method: as §1
[4] = test system: Panel prostate (Carcinoma cell lines); assay: Anticancer activity against human Panel prostate (Carcinoma cell lines) assessed as cell growth inhibition incubated for 48 hrs by Sulphorhodamine B assay; type: functional; summary of the method: as §1
[5] = Anticancer activity against human Non-small cell lung cancer cell line assessed as total growth inhibition incubated for 48 hrs by Sulphorhodamine B assay; type: functional; summary of the method: as §1
[6] = test system: Panel ovarian (Carcinoma cell lines); assay: Anticancer activity against human Panel ovarian (Carcinoma cell lines) assessed as total growth inhibition incubated for 48 hrs by Sulphorhodamine B assay; type: functional
[7] = test system: Panel renal (Carcinoma cell lines); assay: Anticancer activity against human Panel renal (Carcinoma cell lines) assessed as total growth inhibition incubated for 48 hrs by Sulphorhodamine B assay; type: functional
[8] = test system: Panel breast (Carcinoma cell lines); assay: Anticancer activity against human Panel breast (Carcinoma cell lines) assessed as total growth inhibition incubated for 48 hrs by Sulphorhodamine B assay; type: functional; summary of the method: as §1
[9] = test system: Panel leukemia (Carcinoma cell lines); assay: Anticancer activity against human Panel leukemia (Carcinoma cell lines) assessed as lethality incubated for 48 hrs by Sulphorhodamine B assay; type: functional
[10] = Anticancer activity against human Non-small cell lung cancer cell line assessed as lethality incubated for 48 hrs by Sulphorhodamine B assay; type: functional
[11] = test system: Panel prostate (Carcinoma cell lines); assay: Anticancer activity against human Panel prostate (Carcinoma cell lines) assessed as lethality incubated for 48 hrs by Sulphorhodamine B assay; type: functional
[12] = test system: Panel breast (Carcinoma cell lines); assay: Anticancer activity against human Panel breast (Carcinoma cell lines) assessed as lethality incubated for 48 hrs by Sulphorhodamine B assay; type: functional; settings: read-out: LC50 (the source's name)
[13] = molecular target: DNA topoisomerase 2-alpha (Homo sapiens) (UniProt P11388); assay: Inhibition of human DNA topoisomerase II-alpha mediated supercoiled pHOT1 plasmid DNA relaxation at 50 uM incubated for 30 mins by ethidium bromide staining based agarose gel electrophoresis analysis
Summary of the method: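 Reaction buffer: 50 mM Tris-Cl pH 8.0, 120 mM KCl, 10 mM MgCl2, 0.5 mM ATP, 0.5 mM DTT. Each reaction held 500 ng supercoiled pHOT1 and 1 U human Topo IIα, with compound at 10–100 μM, for 30 min at 37 °C. Reactions were stopped with glycerol/EDTA/bromophenol blue, run on 1% agarose in TBE, and stained with ethidium bromide. Etoposide 25 μM was the positive control.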

Albumin = Albumin (Bos taurus, UniProt P02769); assay: Binding affinity to bovine serum albumin assessed as decrease in fluorescence intensity at pH 7.4 at 0 to 30 uM by fluorescence quenching method; settings: cattle
Sequence of Albumin (P02769 whole entry): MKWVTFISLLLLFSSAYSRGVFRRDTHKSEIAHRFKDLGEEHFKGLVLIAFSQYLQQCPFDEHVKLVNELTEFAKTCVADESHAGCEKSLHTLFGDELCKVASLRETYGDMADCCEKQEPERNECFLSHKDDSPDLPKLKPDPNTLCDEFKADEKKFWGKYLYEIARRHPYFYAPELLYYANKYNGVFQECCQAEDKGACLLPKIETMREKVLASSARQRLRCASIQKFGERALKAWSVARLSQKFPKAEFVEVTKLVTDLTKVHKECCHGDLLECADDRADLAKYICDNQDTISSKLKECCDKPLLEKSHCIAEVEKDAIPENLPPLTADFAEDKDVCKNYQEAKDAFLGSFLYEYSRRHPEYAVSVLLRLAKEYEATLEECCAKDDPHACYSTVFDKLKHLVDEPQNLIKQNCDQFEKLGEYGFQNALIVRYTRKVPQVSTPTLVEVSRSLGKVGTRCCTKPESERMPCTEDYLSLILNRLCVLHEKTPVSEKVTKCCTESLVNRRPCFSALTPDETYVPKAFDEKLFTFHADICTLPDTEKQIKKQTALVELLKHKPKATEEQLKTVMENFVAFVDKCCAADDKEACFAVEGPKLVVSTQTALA

Sequence of DNA topoisomerase 2-alpha (Homo sapiens) (P11388 whole entry): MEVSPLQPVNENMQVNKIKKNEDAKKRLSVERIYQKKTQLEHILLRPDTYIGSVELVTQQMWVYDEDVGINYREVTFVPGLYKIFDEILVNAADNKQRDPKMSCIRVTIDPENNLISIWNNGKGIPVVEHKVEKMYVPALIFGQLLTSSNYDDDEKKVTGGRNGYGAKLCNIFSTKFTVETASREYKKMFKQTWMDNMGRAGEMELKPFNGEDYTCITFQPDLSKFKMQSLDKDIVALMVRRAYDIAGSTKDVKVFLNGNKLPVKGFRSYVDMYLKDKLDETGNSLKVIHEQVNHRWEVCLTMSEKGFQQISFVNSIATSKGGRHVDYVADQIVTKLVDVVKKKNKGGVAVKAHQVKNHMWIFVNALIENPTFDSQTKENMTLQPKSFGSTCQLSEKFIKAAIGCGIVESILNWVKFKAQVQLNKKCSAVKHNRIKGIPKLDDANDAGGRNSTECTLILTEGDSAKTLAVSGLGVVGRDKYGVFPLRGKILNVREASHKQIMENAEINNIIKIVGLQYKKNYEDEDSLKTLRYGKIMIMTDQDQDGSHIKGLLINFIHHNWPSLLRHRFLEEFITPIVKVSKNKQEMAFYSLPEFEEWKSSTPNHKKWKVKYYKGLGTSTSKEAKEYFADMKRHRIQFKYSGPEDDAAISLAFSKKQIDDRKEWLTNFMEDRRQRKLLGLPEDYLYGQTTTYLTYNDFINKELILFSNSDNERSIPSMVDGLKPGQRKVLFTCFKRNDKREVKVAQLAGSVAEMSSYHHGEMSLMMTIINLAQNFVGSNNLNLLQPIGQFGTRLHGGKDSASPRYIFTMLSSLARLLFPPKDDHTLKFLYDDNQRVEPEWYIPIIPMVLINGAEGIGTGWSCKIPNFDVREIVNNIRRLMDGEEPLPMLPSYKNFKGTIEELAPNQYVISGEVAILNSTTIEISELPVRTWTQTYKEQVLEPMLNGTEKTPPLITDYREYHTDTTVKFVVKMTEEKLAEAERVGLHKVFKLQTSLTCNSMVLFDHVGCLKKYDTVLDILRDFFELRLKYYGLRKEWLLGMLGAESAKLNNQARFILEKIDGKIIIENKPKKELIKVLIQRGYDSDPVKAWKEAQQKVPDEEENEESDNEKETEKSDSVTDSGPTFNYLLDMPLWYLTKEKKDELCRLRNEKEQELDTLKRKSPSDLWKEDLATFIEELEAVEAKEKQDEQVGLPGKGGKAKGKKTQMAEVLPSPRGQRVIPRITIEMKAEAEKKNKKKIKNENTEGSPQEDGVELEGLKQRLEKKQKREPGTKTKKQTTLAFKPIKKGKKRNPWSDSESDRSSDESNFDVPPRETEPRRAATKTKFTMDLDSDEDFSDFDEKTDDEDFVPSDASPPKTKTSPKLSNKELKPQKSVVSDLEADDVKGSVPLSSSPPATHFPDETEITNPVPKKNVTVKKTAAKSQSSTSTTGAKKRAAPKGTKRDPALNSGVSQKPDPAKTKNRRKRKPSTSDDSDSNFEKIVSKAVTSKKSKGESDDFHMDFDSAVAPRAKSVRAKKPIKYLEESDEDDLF

SMILES	GI50 [1]	GI50 [2]	GI50 [3]	GI50 [4]	TGI [5]	TGI [6]	TGI [7]	TGI [8]	LC50 [9]	LC50 (lethal concentration, 50% cell kill) [10]	LC50 [11]	CC50 [12]	inhibition [13]	Activity (Albumin)
Fc1ccc(Nc2nc(Nc3ccc(-c4nc5ccccc5[nH]4)cc3)c3cn[nH]c3n2)cc1	2.06 µM	2.8 µM	1.84 µM	1.95 µM	5.37 µM	6.77 µM	7.35 µM	4.8 µM	> 100 µM	32.5 µM	9.22 µM	19 µM	Active	Active
OCCN1CCN(c2nc(Nc3ccc(-c4nc5ccccc5[nH]4)cc3)c3cn[nH]c3n2)CC1	1.47 µM	1.81 µM	1.76 µM	1.49 µM	3.23 µM	3.59 µM	3.26 µM	3.83 µM	> 100 µM	6.26 µM	5.97 µM	7.02 µM	Active	Active
